In article PMC7003739 (Clinical Pharmacology in Drug Development, 2019):
Marks after values point to notes of the source that are not given here.

Key:
[1] = 15 mg BID over 14 days, healthy volunteers; cited from earlier work
Safety and tolerability = assay type: in vivo, human
How it was run: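 Healthy Japanese volunteers (Cohort B) were randomised 3:1 to a single oral 15 mg test compound dose or matching placebo on day 1, then 15 mg BID for 5 days (single dose on the last day) or placebo. Adverse events (intensity and treatment relatedness), clinical observations and vital signs were monitored throughout. ECG was done at specified post-dose times. Physical examination was on day 0 and 72 h after the final dose.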

[2] = Plasma PK after single oral doses; assay type: in vivo, human; details: for AUCinf, arithmetic mean (SD) / AUCinf, geometric mean (%CV) / Cmax, arithmetic mean (SD) / Cmax, geometric mean (%CV) / tmax, median (range) / t½, arithmetic mean (SD): n=6; for tmax, J‐W difference of median: Japanese‐Western
How it was run: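 Healthy Japanese and Western volunteers took single oral doses of 1, 5 and 30 mg or placebo with 240 mL water on days 1, 4 and 7, with a 2-day washout. Heparinized blood was taken predose and at 0.25–48 h, centrifuged within 30 min at 4°C, and the plasma frozen at –20°C. Assay was LC-MS/MS (0.100–350 ng/mL), with values below the quantification limit set to zero. Japanese/Western geometric mean ratios came from log-scale ANOVA.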

[3] = Plasma PK after single and multiple doses; assay type: in vivo, human; details: Japanese, Cohort B; for AUCτ, arithmetic mean (SD) / AUCτ, geometric mean (%CV): τ 12 hours
[4] = humans; cited from earlier work
Urinary PK = assay type: in vivo, human; details: for Ae6, arithmetic mean (SD) / Ae12, arithmetic mean (SD) / Ae24%, arithmetic mean (SD) / CLR, arithmetic mean (SD) / CLR, geometric mean (%CV) / CLR, median: Cohort A
[5] = Cohort B Japanese, 15 mg BID, N=6
[6] = Japanese, single oral 1 mg, Cohort A
[7] = Japanese, single oral 5 mg, Cohort A
[8] = Japanese, single oral 30 mg, Cohort A
[9] = Western, single oral 1 mg, Cohort A
[10] = Western, single oral 5 mg, Cohort A
[11] = Western, single oral 30 mg, Cohort A
[12] = day 8 multiple dose 15 mg BID for 5 days, n=6
[13] = Japanese, Cohort B, single 15 mg dose
[14] = Japanese, single oral 1 mg, n=6
[15] = Japanese, single oral 5 mg, n=5
[16] = Japanese, single oral 5 mg, n=6
[17] = Japanese, single oral 30 mg, n=6
[18] = Western, single oral 30 mg, n=6

Structure (SMILES): C[C@@H]1CCN(C(=O)CC#N)C[C@@H]1N(C)c1ncnc2[nH]ccc12 [tofacitinib]
- effect on glomerular filtration rate [1]: did not alter the glomerular filtration rate
- Constipation, n (all causality) (Safety and tolerability; [5]): 1
- Hunger, n (all causality) (Safety and tolerability; [5]): 2
- Skin irritation, n (all causality) (Safety and tolerability; [5]): 1
- adverse events of moderate intensity: skin irritation, events (Safety and tolerability; Cohort B, single dose 15 mg, not considered related to study treatment): 1
- renal function (individual creatinine levels) following repeat administration (Safety and tolerability; Japanese, Cohort B, 15 mg BID): renal function remained unaffected
- changes in vital signs or ECG measurements (Safety and tolerability; whole study): no clinically significant changes
- clinically significant laboratory abnormalities (Safety and tolerability; whole study): no volunteers had clinically significant laboratory abnormalities
- serious adverse events or deaths (Safety and tolerability; whole study, Cohorts A and B): No serious adverse events or deaths were reported
- differences in systemic exposure (Cmax, AUCinf) between Japanese and Western volunteers ([2]; 1, 5, 30 mg single doses, analysis of variance): No significant differences
- AUCinf, arithmetic mean (SD) [2, 6]: 22.8 (6.37) ng ⋅ h/mL
- AUCinf, geometric mean (%CV) [2, 6]: 22.0 (28) ng ⋅ h/mL
- Cmax, arithmetic mean (SD) [2, 6]: 7.38 (1.05) ng/mL
- Cmax, geometric mean (%CV) [2, 6]: 7.32 (14) ng/mL
- tmax, median (range) [2, 6]: 0.75 (0.50‐2.00) h
- t½, arithmetic mean (SD) [2, 6]: 1.96 (0.240) h
- AUCinf, arithmetic mean (SD) [2, 7]: 114 (25.5) ng ⋅ h/mL
- AUCinf, geometric mean (%CV) [2, 7]: 111 (22) ng ⋅ h/mL
- Cmax, arithmetic mean (SD) [2, 7]: 43.1 (15.0) ng/mL
- Cmax, geometric mean (%CV) [2, 7]: 41.3 (35) ng/mL
- tmax, median (range) [2, 7]: 0.50 (0.50‐1.00) h
- t½, arithmetic mean (SD) [2, 7]: 2.49 (0.570) h
- AUCinf, arithmetic mean (SD) [2, 8]: 775 (203) ng ⋅ h/mL
- AUCinf, geometric mean (%CV) [2, 8]: 754 (26) ng ⋅ h/mL
- Cmax, arithmetic mean (SD) [2, 8]: 324 (82.7) ng/mL
- Cmax, geometric mean (%CV) [2, 8]: 315 (25) ng/mL
- tmax, median (range) [2, 8]: 0.50 (0.50‐1.00) h
- t½, arithmetic mean (SD) [2, 8]: 3.14 (0.497) h
- tmax, J‐W difference of median ([2]; single oral 1 mg, Cohort A): 0.00 h
- tmax, J‐W difference of median ([2]; single oral 5 mg, Cohort A): 0.00 h
- tmax, J‐W difference of median ([2]; single oral 30 mg, Cohort A): 0.00 h
- AUCinf, arithmetic mean (SD) [2, 9]: 22.9 (2.52) ng ⋅ h/mL
- AUCinf, geometric mean (%CV) [2, 9]: 22.8 (11) ng ⋅ h/mL
- Cmax, arithmetic mean (SD) [2, 9]: 7.53 (1.69) ng/mL
- Cmax, geometric mean (%CV) [2, 9]: 7.36 (22) ng/mL
- tmax, median (range) [2, 9]: 0.75 (0.50‐1.00) h
- t½, arithmetic mean (SD) [2, 9]: 2.14 (0.210) h
- AUCinf, arithmetic mean (SD) [2, 10]: 120 (16.8) ng ⋅ h/mL
- AUCinf, geometric mean (%CV) [2, 10]: 119 (14) ng ⋅ h/mL
- Cmax, arithmetic mean (SD) [2, 10]: 36.0 (9.78) ng/mL
- Cmax, geometric mean (%CV) [2, 10]: 34.9 (27) ng/mL
- tmax, median (range) [2, 10]: 0.50 (0.50‐2.00) h
- t½, arithmetic mean (SD) [2, 10]: 2.85 (0.691) h
- AUCinf, arithmetic mean (SD) [2, 11]: 797 (131) ng ⋅ h/mL
- AUCinf, geometric mean (%CV) [2, 11]: 788 (16) ng ⋅ h/mL
- Cmax, arithmetic mean (SD) [2, 11]: 269 (47.9) ng/mL
- Cmax, geometric mean (%CV) [2, 11]: 265 (18) ng/mL
- tmax, median (range) [2, 11]: 0.50 (0.50‐1.00) h
- t½, arithmetic mean (SD) [2, 11]: 3.50 (0.349) h
- geometric mean Cmax in Japanese higher than in Western volunteers ([2]; single 5 and 30 mg doses, Cohort A): approximately 19%
- increase of systemic exposure with dose ([2]; single oral doses 1, 5, 30 mg): approximately dose‐proportional
- drug accumulation upon repeat dosing ([3]; 15 mg BID): negligible drug accumulation
- time to steady state plasma concentration ([3]; 15 mg BID for 5 days): ≤ 24 h
- AUCinf, arithmetic mean (SD) ([3]; day 1 single dose 15 mg, n=6): 417 (133) ng ⋅ h/mL
- AUCinf, geometric mean (%CV) ([3]; day 1 single dose 15 mg, n=6): 399 (32) ng ⋅ h/mL
- Cmax, arithmetic mean (SD) ([3]; day 1 single dose 15 mg, n=6): 149 (50.6) ng/mL
- Cmax, geometric mean (%CV) ([3]; day 1 single dose 15 mg, n=6): 141 (34) ng/mL
- tmax, median (range) ([3]; day 1 single dose 15 mg, n=6): 0.75 (0.50‐1.00) h
- t½, arithmetic mean (SD) ([3]; day 1 single dose 15 mg, n=6): 3.14 (0.672) h
- AUCτ, arithmetic mean (SD) ([3]; day 1 single dose 15 mg, n=6): 403 (128) ng ⋅ h/mL
- AUCτ, geometric mean (%CV) ([3]; day 1 single dose 15 mg, n=6): 387 (32) ng ⋅ h/mL
- Cmax, arithmetic mean (SD) [3, 12]: 143 (45.9) ng/mL
- Cmax, geometric mean (%CV) [3, 12]: 136 (32) ng/mL
- tmax, median (range) [3, 12]: 0.75 (0.50‐1.00) h
- t½, arithmetic mean (SD) [3, 12]: 3.28 (0.544) h
- AUCτ, arithmetic mean (SD) [3, 12]: 457 (116) ng ⋅ h/mL
- AUCτ, geometric mean (%CV) [3, 12]: 445 (25) ng ⋅ h/mL
- contribution of renal clearance to clearance [4]: approximately 30%
- CLR reduction after multiple‐dose vs single‐dose administration, average (Urinary PK; Japanese, Cohort B, 15 mg): 24%
- CLR, geometric mean [SD] (Urinary PK; Japanese, Cohort B, multiple dose 15 mg BID): 120 mL/min
- Ae24%, arithmetic mean (SD) percentage of unchanged tofacitinib excreted in urine 24 hours after dose (Urinary PK; [13]): 27.1%
- CLR, geometric mean [SD] (Urinary PK; [13]): 158 mL/min
- Mean CLR decrease with increasing dose (Urinary PK; Japanese, single doses 1 to 30 mg (162 to 148 mL/min)): 8.6%
- Ae6, arithmetic mean (SD) (Urinary PK; [14]): 0.191 (0.0469) mg
- Ae12, arithmetic mean (SD) (Urinary PK; [14]): 0.215 (0.0527) mg
- Ae24%, arithmetic mean (SD) (Urinary PK; [14]): 22.0%
- CLR, arithmetic mean (SD) (Urinary PK; [14]): 166 (45.2) mL/min
- CLR, geometric mean (%CV) (Urinary PK; [14]): 162 (27) mL/min
- CLR, median (Urinary PK; [14]): 144 mL/min
- Ae24%, arithmetic mean (SD) (Urinary PK; Japanese, single oral 1 mg, n=6, listed as Tofacitinib): 22.0 (5.34) %
- Ae12, arithmetic mean (SD) (Urinary PK; [15]): 0.995 ^c (0.367) mg
- Ae24%, arithmetic mean (SD) (Urinary PK; [15]): 20.4%
- CLR, geometric mean (%CV) (Urinary PK; [15]): 134 ^c (25) mL/min
- Ae24%, arithmetic mean (SD) (Urinary PK; Japanese, single oral 5 mg, n=5, listed as Tofacitinib): 20.4 ^c (7.51) %
- Ae6, arithmetic mean (SD) (Urinary PK; [16]): 0.890 (0.327) mg
- CLR, arithmetic mean (SD) (Urinary PK; [16]): 137 (33.8) mL/min
- CLR, median (Urinary PK; [16]): 136 mL/min
- Ae6, arithmetic mean (SD) (Urinary PK; [17]): 5.59 (0.832) mg
- Ae12, arithmetic mean (SD) (Urinary PK; [17]): 6.46 (0.791) mg
- Ae24%, arithmetic mean (SD) (Urinary PK; [17]): 22.5%
- CLR, arithmetic mean (SD) (Urinary PK; [17]): 153 (41.8) mL/min
- CLR, geometric mean (%CV) (Urinary PK; [17]): 148 (27) mL/min
- CLR, median (Urinary PK; [17]): 149 mL/min
- Ae24%, arithmetic mean (SD) (Urinary PK; Japanese, single oral 30 mg, n=6, listed as Tofacitinib): 22.5 (3.00) %
- Mean CLR decrease with increasing dose (Urinary PK; Western, single doses 1 to 30 mg (160 to 124 mL/min)): 22.5%
- Ae24%, arithmetic mean (SD) (Urinary PK; Western, single oral 1 mg, n=5): 21.2%
- CLR, geometric mean (%CV) (Urinary PK; Western, single oral 1 mg, n=5): 160 ^c (11) mL/min
- Ae24%, arithmetic mean (SD) (Urinary PK; Western, single oral 1 mg, n=5, listed as Tofacitinib): 21.2 ^c (0.865) %
- Ae6, arithmetic mean (SD) (Urinary PK; Western, single oral 1 mg, n=6): 0.169 (0.0128) mg
- Ae12, arithmetic mean (SD) (Urinary PK; Western, single oral 1 mg, n=6): 0.199 (0.0127) mg
- CLR, arithmetic mean (SD) (Urinary PK; Western, single oral 1 mg, n=6): 161 (17.7) mL/min
- CLR, median (Urinary PK; Western, single oral 1 mg, n=6): 158 mL/min
- Ae12, arithmetic mean (SD) (Urinary PK; Western, single oral 5 mg, n=5): 0.919 ^c (0.265) mg
- Ae24%, arithmetic mean (SD) (Urinary PK; Western, single oral 5 mg, n=5): 19.9%
- CLR, geometric mean (%CV) (Urinary PK; Western, single oral 5 mg, n=5): 136 ^c (29) mL/min
- Ae24%, arithmetic mean (SD) (Urinary PK; Western, single oral 5 mg, n=5, listed as Tofacitinib): 19.9 ^c (5.15) %
- Ae6, arithmetic mean (SD) (Urinary PK; Western, single oral 5 mg, n=6): 0.744 (0.224) mg
- CLR, arithmetic mean (SD) (Urinary PK; Western, single oral 5 mg, n=6): 141 (40.6) mL/min
- CLR, median (Urinary PK; Western, single oral 5 mg, n=6): 148 mL/min
- Ae6, arithmetic mean (SD) (Urinary PK; [18]): 4.15 (1.11) mg
- Ae12, arithmetic mean (SD) (Urinary PK; [18]): 5.63 (1.28) mg
- Ae24%, arithmetic mean (SD) (Urinary PK; [18]): 19.8%
- CLR, arithmetic mean (SD) (Urinary PK; [18]): 127 (30.1) mL/min
- CLR, geometric mean (%CV) (Urinary PK; [18]): 124 (24) mL/min
- CLR, median (Urinary PK; [18]): 127 mL/min
- Ae24%, arithmetic mean (SD) (Urinary PK; Western, single oral 30 mg, n=6, listed as Tofacitinib): 19.8 (4.11) %
- percentage of unchanged tofacitinib excreted in urine (Urinary PK; over 24 hours after single‐dose administration, across doses and ethnicities): approximately 20%
